Data set [1] can be described thus: Drug recovery from 2D cultures or LAMPS chip effluent. The data set is classed as in vitro ADME, human. Conditions: human; for recovery: primary human hepatocytes, 2D cultures or LAMPS chips. An outline of the steps:
(§1)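 Hepatocytes were seeded from thaw at 2.75×10^6 cells/mL into fibronectin/collagen I-coated chips or 96-well plates, then overlaid with THP-1, EA.hy926 and LX-2 cells. Drugs in 0.1% DMSO vehicle were added on day 0. Chips were perfused at 15 μL/hour, and 2D media were exchanged daily for up to 10 days. Drugs in effluent or medium were quantified by LC-MS/MS and expressed as % of starting concentration. Values are mean±SEM, n=3–9.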

Data set [2] has as its system primary human hepatocytes. Conditions: cited from earlier work.
Data set [3] relates to primary human hepatocytes. The data set can be described thus: Drug recovery from 2D cultures or LAMPS chip effluent. The data set is classed as in vitro ADME. The note with it: primary human hepatocytes; effect most pronounced for these drugs. The method, boiled down:
as §1

Assay in data set [4]: as above
Conditions: human, iCell hepatocytes. The data set is classed as in vitro ADME. The method, boiled down: as §1

Data set [5] deals with primary human hepatocytes. The data set can be described thus: Drug effects on viability and function. Conditions: both laboratories. It counts as cell-based.
Data set [6] has as its system primary human hepatocytes. In words: Drug effects on viability and function in 2D monolayer cultures. Conditions: day 10; 2D cultures with primary hepatocytes; Tolcapone 88 μM, Trovafloxacin 150 μM, LPS 1 μg/mL. The data set is classed as cell-based.
The mark [7] stands for this setting: Tolcapone 88 μM, 5 days, vs No Treatment.
Where [8] appears, read: 2D monolayer-cultured primary human hepatocytes.

Where two headings read alike, the source gives them in different places.

As to `Cn1c(=O)c2c(ncn2C)n(C)c1=O` [Caffeine], the recovery in data set [1] was roughly 100%. Also, the “effect on LDH levels” value in data set [2] (Caffeine 600 μM, previous study in Laboratory 2, different donor hepatocytes, ref Vernetti et al. 2016) is “reduced”. For the same molecule, in data set [2], the effect on albumin result is given as “without significant effect” and the effect on urea entry is “without significant effect”.
Take `CCc1ccc(CCOc2ccc(CC3SC(=O)NC3=O)cc2)nc1` (centres unmarked) [Pioglitazone]: in data set [3], the “recovery in LAMPS chips compared with 2D monolayer cultures” value is “lower recovery than 2D monolayer cultures”. Further, the recovery is 10 to 40% in data set [4]; roughly 100% in data set [4] (LAMPS chips and 2D monolayer).
`CN(CCOc1ccc(CC2SC(=O)NC2=O)cc1)c1ccccn1` (centres unmarked) [Rosiglitazone]: the recovery is 10 to 40% in data set [4]; roughly 100% in data set [4] (LAMPS chips and 2D monolayer).
Consider `Cc1ccc(C(=O)c2cc(O)c(O)c([N+](=O)[O-])c2)cc1` [Tolcapone], for which the albumin production entry in data set [5] (setting [7]) was “statistically significant decrease”. For the same molecule, the urea production result in data set [5] (setting [7]) is listed as “statistically significant decrease”. For the same molecule, in data set [6], the cell viability result was “pronounced effects”. For the same molecule, the recovery in data set [4] was 10 to 40%; in data set [4] (LAMPS chips and 2D monolayer), roughly 100%.
Take `Cc1c(C)c2c(c(C)c1O)CCC(C)(COc1ccc(CC3SC(=O)NC3=O)cc1)O2` (centres unmarked) [Troglitazone]: in data set [1] (setting [8]), the recovery at 28 µM is greater than 10% and the recovery at 1 day, 28 µM is less than 1%. The “recovery in LAMPS chips compared with 2D monolayer cultures” value in data set [3] was “lower recovery than 2D monolayer cultures”. For the same molecule, in data set [4], the recovery lay within 10 to 40%. In data set [4] (LAMPS chips and 2D monolayer), this molecule registered a recovery of roughly 100%.
Take `N[C@@H]1[C@H]2CN(c3nc4c(cc3F)c(=O)c(C(=O)O)cn4-c3ccc(F)cc3F)C[C@@H]12` [Trovafloxacin]: in data set [5] (Trovafloxacin 150 μM), the “effect on LDH” value was “significant effects” and the effect on albumin result was “significant effects”. The cell viability entry in data set [6] is listed as “pronounced effects”. Besides, in data set [1], the recovery is roughly 100%.
